Bioassay records from PubChem.
Hits are enriched below; roughly 2.6% of the tested compounds scored in any of these assays.
Runt-CBFb FRET: inhibitors of human RUNX1 Runt domain binding to CBFb. Q01196+Q13951. Cerulean-Runt/Venus-CBFb FRET ratio 530/480, 1 h. inhibition, % at 20 µM. 220,000 compounds, 0.46% hits;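 active = inhibition over about 50% at 20 µM in the single-dose screen, limit read from the data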;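 also: 0% = DMSO wells and 100% = excess unlabeled CBFb competitor control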
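Reagent – Venus-CBFb binding partner, 100 nM · Assay system – Cerulean-tagged RUNX1 Runt domain (FRET donor) fusion protein · Input – 100 nM per protein · Incubation – two 1 h room-temperature incubations shielded from light · Measured by – FRET fluorescence · Medium – Tris buffer pH 7.5 with salts and BSA · Benchmarks – unlabeled CBFb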
IMP-1 inh-1: inhibitors of Pseudomonas aeruginosa IMP-1 metallo-beta-lactamase | purified IMP-1, nitrocefin hydrolysis, epi-absorbance fluorescence | 290,000 compounds, 0.45% hits | AID 1556 | inhibition, % at 5.6 µM;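 active = inhibition above the mean plus 3 SD of all compounds in the same screening run, cut at about 4.5% in these data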;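 also: 0% = IMP-1 with DMSO and 100% = DMSO wells lacking enzyme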
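System: Purified IMP-1 | Read-out basis: Percent enzyme inhibition | Controls: IMP-1 with DMSO as 0%, enzyme-free DMSO as 100% | Replicates: One well per compound | Doses: 5.6 µM nominal single concentration | Detection: Epi-absorbance fluorescence, 480 nm excitation, 530 nm emission | Incubation: 25 °C, 15 min preincubation, 25 min reaction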
RanGTP-Impb inh: disruptors of Ran-importin-beta complex formation – biochemical, FRET, CFP-Ran, YFP-importin-beta, homogeneous, primary screen; cell-free CFP-Ran/YFP-importin-beta FRET ratio; inhibition, % (test concentration not listed); 300,000 compounds, 1.1% hits;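 active = more than half of the replicate wells show a fall in the fluorescence ratio signal beyond about 16%, limit read from the data, passing the limit was not always enough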;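 also: 0% = DMSO wells and 100% = Ran loaded with GDP instead of GTP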
Runt-SMMHC FRET: blocks binding of human RUNX1 Runt domain to CBFb-SMMHC; inhibition, % at 20 µM; 220,000 compounds, 0.74% hits; Cerulean-Runt/Venus-CBFb-SMMHC FRET ratio 530/480, 1 h;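 active = mean inhibition across duplicate retests at 20 µM reaching about 50%, limit read from the data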;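 also: 0% = DMSO wells and 100% = wells with excess untagged CBFb-SMMHC; inhibitors lower the FRET ratio by blocking Runt binding to CBFb-SMMHC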
VIM-2 inhibitor: inhibitors of Pseudomonas aeruginosa VIM-2 metallo-beta-lactamase; purified VIM-2, nitrocefin hydrolysis, epi-absorbance fluorescence; inhibition, % at 5.6 µM; 290,000 compounds, 0.89% hits;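 active = inhibition above the mean of all tested compounds plus 3 SD, cutoff set per screening run, cut at about 7.5% in these data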;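 also: red hydrolysis product quenches plate fluorescence so inhibitors raise well fluorescence; 0% = enzyme with DMSO and 100% = DMSO without enzyme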
IMP-1 inh-2: IMP-1 inhibition, counter-screen for VIM-2 inhibitors | shares compounds with VIM-2 inhibitor | purified IMP-1, nitrocefin hydrolysis, epi-absorbance fluorescence | inhibition, % at 5.6 µM | 1,300 tested, under 10 active; call rule not given here;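 also: 0% = enzyme with vehicle and 100% = vehicle without enzyme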
VIM-2 FRET ctr: counter-screen for VIM-2 inhibitors: epi-absorbance artifacts via FRET | purified VIM-2, CCF2 FRET substrate hydrolysis | inhibition, % at 5.6 µM | 1,300 compounds, 23% hits | shares compounds with VIM-2 inhibitor;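 active = inhibition above the mean of all tested compounds plus 3 SD, cut at about 19% in these data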;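 also: 0% = VIM-2 plus DMSO and 100% = no enzyme wells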
TEM-1 counter: TEM-1 inhibition, counter-screen for VIM-2 inhibitors; 1,300 compounds, 3% hits; inhibition, % at 5.6 µM; shares compounds with VIM-2 inhibitor; Purified TEM-1, nitrocefin hydrolysis, epi-absorbance fluorescence; AID 1866;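 active = inhibition above that campaign's mean inhibition plus 3 SD, cut at about 0.46% in these data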;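 also: 0% = TEM-1 with DMSO and 100% = TEM-1 with 100 µM potassium clavulanate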
Target sequence (P62593 whole entry, looked up): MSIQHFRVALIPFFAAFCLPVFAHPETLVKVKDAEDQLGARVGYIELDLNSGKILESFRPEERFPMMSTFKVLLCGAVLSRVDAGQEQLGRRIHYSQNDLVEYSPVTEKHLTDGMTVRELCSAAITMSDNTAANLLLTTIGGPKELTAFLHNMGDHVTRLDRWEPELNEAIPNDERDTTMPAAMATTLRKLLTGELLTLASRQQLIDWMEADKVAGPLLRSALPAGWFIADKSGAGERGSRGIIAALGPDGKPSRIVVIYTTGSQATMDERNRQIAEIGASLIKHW
VIM-2 confirm 2: confirmation of P. aeruginosa VIM-2 metallo-beta-lactamase inhibitors; shares compounds with VIM-2 inhibitor; purified VIM-2, nitrocefin hydrolysis, epi-absorbance; inhibition, % at 5.6 µM; 1,300 compounds, 96% hits;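 active = inhibition of the VIM-2 beta-lactamase enzyme above about 11% from the earlier first-round screen, limit read from the data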;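 also: 0% = VIM-2 with DMSO and 100% = buffer wells without enzyme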
The depositor's hits bear a star.

Screening O=C(CC(C(=O)O)c1cccc(Cl)c1Cl)c1ccccc1 (stereo not given) returned IMP-1 inh-1 1, RanGTP-Impb inh -1, VIM-2 inhibitor 15*, IMP-1 inh-2 -2, VIM-2 FRET ctr 29*, TEM-1 counter -5 and VIM-2 confirm 2 18*.
`CCN(c1cccc(C)c1)S(=O)(=O)c1ccc2c(c1)N(C(C)=O)CCS2` gave IMP-1 inh-1 -3, RanGTP-Impb inh 2 and VIM-2 inhibitor -2.
Screening Cc1c(OC(C)C(=O)NCc2ccccn2)ccc2c3c(c(=O)oc12)CCC3 (stereo not given) returned IMP-1 inh-1 -1, RanGTP-Impb inh -1, VIM-2 inhibitor 19*, IMP-1 inh-2 -2, VIM-2 FRET ctr 2, TEM-1 counter -5 and VIM-2 confirm 2 28*.
`Cc1c(Br)c(O)c(Br)c(O)c1/C=N/n1c(-c2ccccc2)n[nH]c1=S` gave IMP-1 inh-1 -2, RanGTP-Impb inh 5, VIM-2 inhibitor 19*, IMP-1 inh-2 -3, VIM-2 FRET ctr 26*, TEM-1 counter -7 and VIM-2 confirm 2 27*.
Screening S=C(NCCCN1CCOCC1)NC1CCCC1 returned Runt-CBFb FRET -2, IMP-1 inh-1 -3, Runt-SMMHC FRET 2 and VIM-2 inhibitor -2.
`CCCCn1c(-c2nn(C)c(C)c2Cl)n[nH]c1=S` gave Runt-CBFb FRET 5, IMP-1 inh-1 -3, RanGTP-Impb inh -1, Runt-SMMHC FRET 12, VIM-2 inhibitor 36*, IMP-1 inh-2 -3, VIM-2 FRET ctr 66*, TEM-1 counter -8 and VIM-2 confirm 2 46*.
`CC1CC(C)CN(C(=O)C2CCCN(S(=O)(=O)c3cnc[nH]3)C2)C1` (stereo not given) gave Runt-CBFb FRET -1, IMP-1 inh-1 -5, RanGTP-Impb inh -3, Runt-SMMHC FRET 2 and VIM-2 inhibitor -1.
Screening O=C(COc1ccccc1Cl)NC(=S)Nc1ccccc1N1CCCC1 returned IMP-1 inh-1 -1, RanGTP-Impb inh -6, VIM-2 inhibitor 18*, IMP-1 inh-2 -2, VIM-2 FRET ctr 20*, TEM-1 counter -6 and VIM-2 confirm 2 5.
Screening Cc1cc(OCC(=O)Nc2cccnc2)c2c(C)cc(=O)oc2c1 returned IMP-1 inh-1 -1, RanGTP-Impb inh 4, VIM-2 inhibitor 21*, IMP-1 inh-2 -3, VIM-2 FRET ctr -3, TEM-1 counter -8 and VIM-2 confirm 2 33*.
For O=C(Nc1ccccc1OC(F)F)c1ccc(S(=O)(=O)N2CCOCC2)cc1 the results were IMP-1 inh-1 -2, RanGTP-Impb inh 4 and VIM-2 inhibitor -1.
`CC1=Nc2ccc(C)cc2/C1=C/c1c(N)n2nc(CC(=O)N3CCOCC3)sc2nc1=O` gave IMP-1 inh-1 -1, RanGTP-Impb inh inconclusive, VIM-2 inhibitor 12*, IMP-1 inh-2 -3, VIM-2 FRET ctr 22*, TEM-1 counter -9 and VIM-2 confirm 2 16*.
c1ccc2nc3c(nc2c1)c1ccccc1n3CCN1CCOCC1 was read as Runt-CBFb FRET -4, IMP-1 inh-1 -3, RanGTP-Impb inh inconclusive, Runt-SMMHC FRET -8, VIM-2 inhibitor 12*, IMP-1 inh-2 -3, VIM-2 FRET ctr 2, TEM-1 counter -6 and VIM-2 confirm 2 18*.
Screening CCCCN(CC)CCNC(=O)c1cc2c(=O)n(C)c3ccccc3c2s1 returned IMP-1 inh-1 1, RanGTP-Impb inh 2, VIM-2 inhibitor 21*, IMP-1 inh-2 -2, VIM-2 FRET ctr 11, TEM-1 counter -6 and VIM-2 confirm 2 27*.
